Source: ChEMBL document CHEMBL4354871, “Discovery of Selective Small Molecule Degraders of BRAF-V600E” (J Med Chem, 2020)
Activity calls are given as the source filed them. The calls are words filed in the database; no cut-off is given here.

Columns and labels:
HaCaT = test: Cytotoxicity in human HaCaT cells assessed as reduction in cell viability at 10 nM to 10 uM by Cell-titer-Lumi assay; type: cell-based
How it was run: (§1)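 Cells grown in DMEM with 10% FBS at 37 °C, 5% CO2. Seeded at 2000 cells/well, then treated across a 12-point serial dilution. Viability read after three days by CellTiter-Lumi luminescence. IC50 obtained by nonlinear least-squares regression of dose-response curves. Lines STR-authenticated and mycoplasma-free.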

A-375 [1] = test: Inhibition of colony formation in human A375 cells at 40 to 1000 nM incubated for 7 days by crystal violet staining based assay; type: functional, cell-based
How it was run: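 A375 plated at 200 cells/well, dosed the following day with DMSO or compound. After seven days, cells fixed and stained with 0.5% crystal violet, and colonies counted. Data as mean ± SD; Student's t-test against corresponding control groups.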

[2] = tested on: Protein cereblon/Serine/threonine-protein kinase B-raf (Homo sapiens), P15056+Q96SW2 [V600E]; test: Protac activity at CRBN/BRAF V600E mutant in human A375 cells assessed as reduction in BRAF V600E mutant-mediated ERK phosphorylation at 1 to 1000 nM incubated for 16 hrs by immunoblotting; type: cell-based
How it was run: (§2)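 A375 cells (BRAF-V600E, DMEM with 10% FBS, 37 °C, 5% CO2) were exposed to DMSO or a serial dilution of degrader for 16 h. Cells were lysed in cold RIPA with protease and phosphatase inhibitors, protein was measured by BCA, and samples were run on SDS-PAGE. Blots were probed for BRAF, p-ERK1/2 and α-tubulin, detected by ECL, and bands were quantitated.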

[3] = tested on: Protein cereblon/Serine/threonine-protein kinase B-raf (Homo sapiens), P15056+Q96SW2 [V600E]; test: Protac activity at CRBN/BRAF V600E mutant in human A375 cells assessed as induction of BRAF V600E mutant degradation at 500 nM incubated for 6 hrs after 1 hr pre-treatment with 1 uM NEDD8-activating enzyme inhibitor […] by immunoblotting
[4] = tested on: Protein cereblon/Serine/threonine-protein kinase B-raf (Homo sapiens), P15056+Q96SW2 [V600E]; test: Protac activity at CRBN/BRAF V600E mutant in human A375 cells assessed as induction of BRAF V600E mutant degradation at 500 nM incubated for 6 hrs after 1 hr pre-treatment with 20 uM proteasome inhibitor MG132 by immunoblotting
[5] = biological target: Serine/threonine-protein kinase B-raf (Homo sapiens, UniProt P15056, V600E); test: Binding affinity to DNA-tagged BRAF (unknown origin) V600E mutant by KINOMEscan assay
[6] = tested on: Protein cereblon/Serine/threonine-protein kinase B-raf (Homo sapiens), P15056+Q96SW2 [V600E]; test: Protac activity at CRBN/BRAF V600E mutant in human A375 cells assessed as induction of BRAF V600E mutant degradation at 1 to 1000 nM incubated for 16 hrs by immunoblotting; type: cell-based; how it was run: as §2
[7] = biological target: T1, Serine/threonine-protein kinase B-raf (Homo sapiens, UniProt P15056); test: Binding affinity to DNA-tagged BRAF (unknown origin) by KINOMEscan assay
[8] = biological target: T2, Protein cereblon/Serine/threonine-protein kinase B-raf (Homo sapiens) (UniProt P15056+Q96SW2); test: Protac activity at CRBN/BRAF in human A549 cells assessed as induction of BRAF degradation at 15 to 1000 nM incubated for 16 hrs by immunoblotting; type: cell-based
How it was run: (§3)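 A549 cells carrying wild-type BRAF (DMEM, 10% FBS) were treated with DMSO or a 3-fold serial dilution of compound for 16 h. BRAF was read by immunoblotting: RIPA lysis, BCA protein assay, SDS-PAGE, anti-BRAF antibody with α-tubulin as loading control, ECL detection and densitometric quantitation.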

[9] = tested on: Protein cereblon/Serine/threonine-protein kinase B-raf (Homo sapiens), P15056+Q96SW2 [V600E]; test: Protac activity at CRBN/BRAF V600E mutant in human A375 cells assessed as reduction in BRAF V600E mutant-mediated ERK phosphorylation at 1 to 1000 nM incubated for 2 hrs by immunoblotting; type: cell-based
[10] = tested on: Protein cereblon/Serine/threonine-protein kinase B-raf (Homo sapiens), P15056+Q96SW2 [V600E]; test: Protac activity at CRBN/BRAF V600E mutant in human A375 cells assessed as induction of BRAF V600E mutant degradation at 500 nM incubated for 6 hrs after 1 hr pre-treatment with 10 uM pomalidomide by immunoblotting
A-375 [11] = test: Cytotoxicity in human A375 cells assessed as reduction in cell viability by Cell-titer-Lumi assay; type: functional, cell-based; how it was run: as §1
[12] = tested on: Protein cereblon/Serine/threonine-protein kinase B-raf (Homo sapiens), P15056+Q96SW2 [V600E]; test: Protac activity at CRBN/BRAF V600E mutant in human A375 cells assessed as induction of BRAF V600E mutant degradation at 500 nM incubated for 6 hrs after 1 hr pre-treatment with 200 nM proteasome inhibitor bortezomib by immunoblotting
IMR-90 = test: Cytotoxicity in human IMR90 cells assessed as reduction in cell viability at 10 nM to 10 uM by Cell-titer-Lumi assay; type: cell-based; conditions: imr-90, 10 nM to 10 uM; how it was run: as §1
[13] = tested on: Protein cereblon/Serine/threonine-protein kinase B-raf (Homo sapiens), P15056+Q96SW2 [V600E]; test: Protac activity at CRBN/BRAF V600E mutant kinase domain (unknown origin) expressed in human A375 cells assessed as induction of BRAF V600E mutant degradation at 1 to 1000 nM incubated for 16 hrs by immunoblotting; type: cell-based
How it was run: (§4)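 A375 lines stably expressing the BRAF-V600E or wild-type BRAF kinase domain were made by lentiviral transduction and kept in 1 µg/mL puromycin. They were treated with DMSO or a 3-fold serial dilution of compound for 16 h. Kinase-domain levels were read by immunoblotting of RIPA lysates with ECL and band quantitation.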

WI-38 = test: Cytotoxicity in human WI38 cells assessed as reduction in cell viability at 10 nM to 10 uM by Cell-titer-Lumi assay; type: cell-based; conditions: wi-38, 10 nM to 10 uM; how it was run: as §1
HT-29 = test: Cytotoxicity in human HT-29 cells assessed as reduction in cell viability by Cell-titer-Lumi assay; type: functional, cell-based; how it was run: as §1
[14] = biological target: T2, Protein cereblon/Serine/threonine-protein kinase B-raf (Homo sapiens); test: Protac activity at CRBN/BRAF kinase domain (unknown origin) expressed in human A375 cells assessed as induction of BRAF degradation at 1 to 1000 nM incubated for 16 hrs by immunoblotting; type: cell-based; how it was run: as §4
[15] = biological target: T1, Serine/threonine-protein kinase B-raf; test: Potency index, ratio of Kd for vemurafenib to Kd of test compound for binding affinity to DNA-tagged BRAF (unknown origin) by KINOMEscan assay
[16] = tested on: Serine/threonine-protein kinase B-raf (Homo sapiens), P15056 [V600E]; test: Potency index, ratio of Kd for vemurafenib to Kd of test compound for binding affinity to DNA-tagged BRAF (unknown origin) V600E mutant by KINOMEscan assay
[17] = biological target: T2, Protein cereblon/Serine/threonine-protein kinase B-raf (Homo sapiens); test: Protac activity at CRBN/BRAF in human A549 cells assessed as induction of BRAF degradation at 1 to 1000 nM incubated for 16 hrs by immunoblotting; type: cell-based; how it was run: as §3

Chain of Serine/threonine-protein kinase B-raf (Homo sapiens, UniProt P15056, V600E) (P15056 2-766 V600E limits assumed): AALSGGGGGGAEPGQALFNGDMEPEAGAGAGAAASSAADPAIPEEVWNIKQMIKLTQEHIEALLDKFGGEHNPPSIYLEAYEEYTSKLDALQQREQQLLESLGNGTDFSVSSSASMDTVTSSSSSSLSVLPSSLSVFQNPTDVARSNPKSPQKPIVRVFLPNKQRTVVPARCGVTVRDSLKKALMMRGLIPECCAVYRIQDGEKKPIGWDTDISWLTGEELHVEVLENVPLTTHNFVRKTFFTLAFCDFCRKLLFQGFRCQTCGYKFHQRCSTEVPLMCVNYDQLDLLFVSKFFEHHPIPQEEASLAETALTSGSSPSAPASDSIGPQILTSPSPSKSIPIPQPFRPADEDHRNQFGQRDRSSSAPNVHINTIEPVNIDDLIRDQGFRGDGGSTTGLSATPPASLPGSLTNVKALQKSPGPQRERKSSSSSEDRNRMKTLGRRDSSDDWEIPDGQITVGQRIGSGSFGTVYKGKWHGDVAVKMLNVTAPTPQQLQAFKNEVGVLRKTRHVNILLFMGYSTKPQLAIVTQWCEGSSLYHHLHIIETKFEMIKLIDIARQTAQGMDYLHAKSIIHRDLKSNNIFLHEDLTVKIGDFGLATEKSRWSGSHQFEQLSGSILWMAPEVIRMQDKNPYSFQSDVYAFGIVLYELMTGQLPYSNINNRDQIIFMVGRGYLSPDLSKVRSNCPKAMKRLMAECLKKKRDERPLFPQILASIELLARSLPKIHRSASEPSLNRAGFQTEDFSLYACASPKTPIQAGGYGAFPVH
T2 sequence (P15056 whole entry, looked up): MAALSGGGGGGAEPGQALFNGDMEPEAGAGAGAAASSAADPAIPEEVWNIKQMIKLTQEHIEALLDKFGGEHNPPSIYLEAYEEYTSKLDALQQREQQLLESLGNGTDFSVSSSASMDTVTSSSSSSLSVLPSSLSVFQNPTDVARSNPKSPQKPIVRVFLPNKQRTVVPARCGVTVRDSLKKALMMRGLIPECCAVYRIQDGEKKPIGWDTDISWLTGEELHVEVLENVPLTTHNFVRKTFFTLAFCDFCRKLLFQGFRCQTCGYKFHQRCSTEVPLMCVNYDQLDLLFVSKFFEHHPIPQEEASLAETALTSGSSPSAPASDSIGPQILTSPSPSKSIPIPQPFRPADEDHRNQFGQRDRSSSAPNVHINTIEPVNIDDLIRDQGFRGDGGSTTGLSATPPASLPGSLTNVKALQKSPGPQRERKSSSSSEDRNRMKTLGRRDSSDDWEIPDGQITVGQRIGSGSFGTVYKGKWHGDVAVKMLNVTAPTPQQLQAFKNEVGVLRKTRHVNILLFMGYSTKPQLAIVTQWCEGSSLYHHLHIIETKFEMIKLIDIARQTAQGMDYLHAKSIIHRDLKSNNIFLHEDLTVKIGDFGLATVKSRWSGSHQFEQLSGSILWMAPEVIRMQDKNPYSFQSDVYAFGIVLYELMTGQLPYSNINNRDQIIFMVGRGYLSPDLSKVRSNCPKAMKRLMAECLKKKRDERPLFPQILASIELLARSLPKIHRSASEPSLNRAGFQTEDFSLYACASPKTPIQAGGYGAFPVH
T2 sequence (Q96SW2 whole entry, looked up): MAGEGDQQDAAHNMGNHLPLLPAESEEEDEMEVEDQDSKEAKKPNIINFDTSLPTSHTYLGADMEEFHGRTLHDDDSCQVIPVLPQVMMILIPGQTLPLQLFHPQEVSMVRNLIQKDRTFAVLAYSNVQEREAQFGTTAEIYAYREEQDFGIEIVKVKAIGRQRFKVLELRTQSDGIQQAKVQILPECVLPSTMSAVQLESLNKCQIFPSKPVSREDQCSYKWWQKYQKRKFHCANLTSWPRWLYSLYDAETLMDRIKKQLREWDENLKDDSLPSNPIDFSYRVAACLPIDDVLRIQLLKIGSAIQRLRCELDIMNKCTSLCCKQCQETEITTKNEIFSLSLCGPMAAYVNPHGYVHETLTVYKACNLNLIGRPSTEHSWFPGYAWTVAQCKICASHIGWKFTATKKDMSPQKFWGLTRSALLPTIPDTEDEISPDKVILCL
T1 sequence (P15056 whole entry): as the sequence (P15056 whole entry, looked up) above
Chain of Serine/threonine-protein kinase B-raf (Homo sapiens), P15056 [V600E] (P15056 whole entry V600E): as the sequence (P15056 whole entry, looked up) above, with V600E counted along it

With CCCS(=O)(=O)Nc1ccc(F)c(-n2cc(-c3cncnc3)c3nc(N(C)C4CCN(C(=O)CCOCCOCCOCCNc5cccc6c5C(=O)N(C5CCC(=O)NC5=O)C6=O)CC4)ccc32)c1F (centres undefined) the Activity (HaCaT) was “Non-Toxic”, the inhibition (A-375 [1]) was “Active” and the Activity [2] was “Dose-dependent effect”. For the same compound, the Activity [3] was “inactive”, the Activity [4] was “inactive” and the Kd [5] was 0.002 µM. For the same compound, the Activity [6] was “Dose-dependent effect”, the Kd [7] was 0.0024 µM and the Activity [8] was “inactive”. The Activity [9] was “Active”, the Activity [10] was “inactive” and the IC50 (A-375 [11]) was 0.0465 µM. The Activity [12] was “inactive”, the Activity (IMR-90) was “Non-Toxic” and the Activity [13] was “Active”. For the same compound, the Activity (WI-38) was “Non-Toxic”, the IC50 (HT-29) was 0.051 µM and the Activity [14] was “inactive”.

For CCCS(=O)(=O)Nc1ccc(F)c(C(=O)c2c[nH]c3ncc(-c4ccc(CNC(=O)CCCCNc5ccc6c(c5)C(=O)N(C5CCC(=O)N(C)C5=O)C6=O)cc4)cc23)c1F (centres undefined), the Activity (HaCaT) was “Non-Toxic”, the Kd [5] was 0.0073 µM and the Activity [6] was “inactive”. The Kd [7] was 0.0051 µM, the IC50 (A-375 [11]) was 0.492 µM and the Activity (IMR-90) was “Non-Toxic”. For the same compound, the Activity (WI-38) was “Non-Toxic” and the IC50 (HT-29) was 0.459 µM.

With CCCS(=O)(=O)Nc1ccc(F)c(-n2cc(-c3cncnc3)c3nc(N(C)C4CCN(C(=O)CCOCCOCCOCCNc5cccc6c5C(=O)N(C5CCC(=O)N(C)C5=O)C6=O)CC4)ccc32)c1F (centres undefined) the Activity (HaCaT) was “Non-Toxic”, the Kd [5] was 0.0027 µM and the Activity [6] was “inactive”. The Kd [7] was 0.0026 µM, the IC50 (A-375 [11]) was 0.19 µM and the Activity (IMR-90) was “Non-Toxic”. For the same compound, the Activity (WI-38) was “Non-Toxic” and the IC50 (HT-29) was 0.348 µM.

CCCS(=O)(=O)Nc1ccc(F)c(C(=O)c2c[nH]c3ncc(-c4ccc(Cl)cc4)cc23)c1F [VEMURAFENIB] showed an IC50 (A-375 [11]) of 0.116 µM and an IC50 (HT-29) of 0.164 µM.

In the case of CCCS(=O)(=O)Nc1ccc(F)c(-n2cc(-c3cncnc3)c3nc(N(C)C4CCN(CC)CC4)ccc32)c1F [XP-102], the Kd [5] is reported as 0.00033 µM, the Kd [7] is reported as 0.00037 µM and the IC50 (A-375 [11]) is reported as 0.0063 µM. For the same compound, the IC50 (HT-29) was 0.0017 µM.

With CCCS(=O)(=O)Nc1ccc(F)c(C(=O)c2c[nH]c3ncc(-c4ccc(CNC(=O)CCCCNc5ccc6c(c5)C(=O)N(C5CCC(=O)NC5=O)C6=O)cc4)cc23)c1F (centres undefined) the Activity (HaCaT) was “Non-Toxic”, the inhibition (A-375 [1]) was “Active” and the Activity [2] was “Dose-dependent effect”. The Ratio [15] was 4 to 5, the Activity [3] was “inactive” and the Activity [4] was “inactive”. The Kd [5] was 0.0144 µM, the Activity [6] was “Dose-dependent effect” and the Kd [7] was 0.0095 µM. The Activity [10] was “inactive”, the IC50 (A-375 [11]) was 0.5 µM and the Activity [12] was “inactive”. For the same compound, the Activity (IMR-90) was “Non-Toxic”, the Activity [13] was “Active” and the Activity (WI-38) was “Non-Toxic”. For the same compound, the Ratio [16] was 4 to 5, the IC50 (HT-29) was 0.124 µM and the Activity [17] was “inactive”. For the same compound, the Activity [14] was “inactive”.
